From publication PMC6792223 (Chemistry of Materials, 2019)

Tests used:
[1] = system: Human-adipose-derived stem cells (hADSCs); experiment: Live/dead assay of cells cultured on the hydrogels; assay type: cell-based; conditions: 4 days in culture, live/dead staining
Procedure, shortened: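 GdL-formed gels at 1:0, 4:1, 1:1, 1:4 and 0:1 PA-E3/DBS-COOH were cross-linked with 50 mM CaCl2 and PBS-washed to pH 7. hADSCs were seeded at 5000 cells/mL and cultured 4 days at 37 °C, 5% CO2, with tissue-culture plastic as reference. Stained 30 min with calcein AM (live, green) and ethidium homodimer-1 (dead, red); imaged by confocal microscopy.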

[2] = Optical appearance of the hydrogels; assay type: physicochemical; conditions: 10 mM gelator, gelation by GdL acidification overnight; visual
Procedure, shortened: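 Gelators at 10 mM in PBS (pH 7.4) were dissolved with 0.5 M NaOH (to pH 9), either singly or mixed at 100/0, 80/20, 50/50, 20/80 and 0/100 molar % (10 mM total). Solutions were shaken with GdL (4 mg per vial) until dissolved, then left overnight to gel.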

[3] = aqueous; cited from earlier work
proteinase K = proteinase K (Parengyodontium album, UniProt P06873); experiment: Hydrogel weight loss in proteinase K solution or PBS; assay type: in vitro ADME; conditions: PBS 1× without enzyme, 37 °C, 22 days
Procedure, shortened: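 Gels (10 mM PA-E3, 10 mM DBS-COOH, or 5 mM/5 mM mixture) formed by GdL acidification, soaked 1 h in PBS, then incubated at 37 °C in proteinase K (5 mg/mL in PBS) or PBS 1× alone; solutions renewed after each weighing at intervals up to 22 days; weight loss = (Wf – Wi)/Wi × 100 versus initial weight.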

proteinase K, sequence (P06873 106-384, species assumed): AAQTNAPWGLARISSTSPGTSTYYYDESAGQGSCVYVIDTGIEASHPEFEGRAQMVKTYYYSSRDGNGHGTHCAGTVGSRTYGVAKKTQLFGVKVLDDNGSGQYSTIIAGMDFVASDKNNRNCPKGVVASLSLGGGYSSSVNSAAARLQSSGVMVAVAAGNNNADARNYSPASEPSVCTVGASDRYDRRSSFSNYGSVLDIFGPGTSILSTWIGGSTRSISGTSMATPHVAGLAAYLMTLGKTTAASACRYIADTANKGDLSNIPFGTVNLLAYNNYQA

| Optical appearance of hydrogel (transparency) [2] | Weight ratio of hydrogel in PBS (proteinase K) | Molecule | Live cell coverage of hydrogel ([1]; confocal imaging) | Cell viability on hydrogel compared with PA-E3 hydrogels ([1]; qualitative comparison) | pKa of the terminal carboxylic acid [3] |
| --- | --- | --- | --- | --- | --- |
| translucent |  | O=C(O)c1ccc([C@@H]2OC[C@@H]3O[C@H](c4ccc(C(=O)O)cc4)O[C@H]([C@H](O)CO)[C@@H]3O2)cc1 [DBS-COOH] | fully covered with live cells | more viable | 4–5 |
| optically transparent | remained constant | CH3-(CH2)14-CONH-VVVAAAEEE-CONH2 [PA-E3] |  |  | 4–5 |
